Measured values reported in ChEMBL document CHEMBL3596123, “Identification of pyrazine-based TrkA inhibitors: design, synthesis, evaluation, and computational modeling studies” (Medchemcomm, 2014).

How the values were obtained:
[1] = target: T1, High affinity nerve growth factor receptor (Homo sapiens, UniProt P04629); experiment: Inhibition of human recombinant TrkA at 20 uM using ATP and 5FAM tagged TrkA peptide substrate incubated for 60 mins by microfluidics assay
Method in brief: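 TrkA enzyme at 2 nM, preincubated with inhibitor 60 min with shaking in HEPES kinase buffer (MgCl2, DTT, Brij-35, Tween 20), then ATP (190 µM running) and 5FAM-labelled TrkA peptide (1.5 µM) added. Run to 10–20% conversion in no-inhibitor wells. Product/substrate peaks separated by microfluidic mobility-shift read. Single point at 20 µM inhibitor, quadruplicate.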
Target sequence in this assay (P04629 33-796 limits assumed): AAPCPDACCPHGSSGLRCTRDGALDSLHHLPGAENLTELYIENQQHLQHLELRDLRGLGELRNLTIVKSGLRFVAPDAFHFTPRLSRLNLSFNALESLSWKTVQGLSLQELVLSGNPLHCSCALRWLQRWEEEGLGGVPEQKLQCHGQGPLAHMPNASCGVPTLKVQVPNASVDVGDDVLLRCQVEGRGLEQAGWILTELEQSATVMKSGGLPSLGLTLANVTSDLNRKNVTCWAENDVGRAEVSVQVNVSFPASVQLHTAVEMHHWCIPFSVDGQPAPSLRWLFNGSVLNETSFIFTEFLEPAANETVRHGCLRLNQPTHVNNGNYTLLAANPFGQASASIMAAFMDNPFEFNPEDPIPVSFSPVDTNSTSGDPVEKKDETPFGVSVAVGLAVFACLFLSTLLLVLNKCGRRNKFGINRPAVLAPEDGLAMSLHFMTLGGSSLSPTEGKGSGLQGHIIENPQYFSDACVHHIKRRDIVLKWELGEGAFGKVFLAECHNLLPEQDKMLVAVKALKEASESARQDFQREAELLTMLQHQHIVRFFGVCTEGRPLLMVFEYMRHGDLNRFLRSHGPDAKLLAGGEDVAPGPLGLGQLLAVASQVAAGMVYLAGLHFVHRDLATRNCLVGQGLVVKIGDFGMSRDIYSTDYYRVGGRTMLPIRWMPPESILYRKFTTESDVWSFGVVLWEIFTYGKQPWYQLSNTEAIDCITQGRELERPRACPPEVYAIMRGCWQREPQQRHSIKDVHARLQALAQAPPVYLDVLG

[2] = target: T1, High affinity nerve growth factor receptor; experiment: Inhibition of human recombinant TrkA using ATP and 5FAM tagged TrkA peptide substrate incubated for 60 mins by microfluidics assay
Method in brief: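 TrkA enzyme at 2 nM, preincubated 60 min with inhibitor in HEPES/MgCl2/DTT kinase buffer. Reaction started with ATP 190 µM and 5FAM-TrkA peptide 1.5 µM (running). Twelve-point half-log series, 0.2 mM–0.632 nM final. Stopped at 10–20% conversion of uninhibited control. Phospho-product separated by microfluidic read. Curves fit to one-phase exponential decay, IC50 from the half-life, duplicate, mean ± SD.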
Target sequence in this assay (P04629 whole entry): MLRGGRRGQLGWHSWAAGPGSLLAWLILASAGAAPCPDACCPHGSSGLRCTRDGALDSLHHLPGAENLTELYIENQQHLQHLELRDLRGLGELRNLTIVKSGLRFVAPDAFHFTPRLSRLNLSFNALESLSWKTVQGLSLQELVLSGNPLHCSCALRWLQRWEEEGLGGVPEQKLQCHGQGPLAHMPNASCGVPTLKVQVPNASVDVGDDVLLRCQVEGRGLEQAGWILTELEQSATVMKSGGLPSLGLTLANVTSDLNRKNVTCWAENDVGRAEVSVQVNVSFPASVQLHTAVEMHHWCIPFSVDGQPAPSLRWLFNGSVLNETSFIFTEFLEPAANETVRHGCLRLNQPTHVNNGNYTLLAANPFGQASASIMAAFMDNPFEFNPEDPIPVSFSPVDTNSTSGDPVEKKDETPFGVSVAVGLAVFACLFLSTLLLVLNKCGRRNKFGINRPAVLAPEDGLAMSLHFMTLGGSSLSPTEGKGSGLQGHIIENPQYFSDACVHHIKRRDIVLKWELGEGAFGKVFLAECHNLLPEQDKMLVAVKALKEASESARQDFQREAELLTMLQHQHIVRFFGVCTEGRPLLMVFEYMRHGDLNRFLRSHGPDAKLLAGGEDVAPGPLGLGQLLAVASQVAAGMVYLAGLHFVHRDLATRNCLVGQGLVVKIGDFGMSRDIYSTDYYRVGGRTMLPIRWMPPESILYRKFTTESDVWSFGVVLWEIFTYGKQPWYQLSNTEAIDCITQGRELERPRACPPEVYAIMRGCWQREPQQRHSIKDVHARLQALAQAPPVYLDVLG

[3] = target: Vascular endothelial growth factor receptor 2 (Homo sapiens, UniProt P35968); experiment: Inhibition of KDR (unknown origin) using ATP and 5FAM tagged TrkA peptide substrate incubated for 60 mins by microfluidics assay
Ephrin type-B receptor 2 = target: T2, Ephrin type-B receptor 2 (Homo sapiens, UniProt P29323); experiment: Inhibition of EphB2 (unknown origin) using ATP and 5FAM tagged TrkA peptide substrate incubated for 60 mins by microfluidics assay
T2 sequence (P29323 whole entry): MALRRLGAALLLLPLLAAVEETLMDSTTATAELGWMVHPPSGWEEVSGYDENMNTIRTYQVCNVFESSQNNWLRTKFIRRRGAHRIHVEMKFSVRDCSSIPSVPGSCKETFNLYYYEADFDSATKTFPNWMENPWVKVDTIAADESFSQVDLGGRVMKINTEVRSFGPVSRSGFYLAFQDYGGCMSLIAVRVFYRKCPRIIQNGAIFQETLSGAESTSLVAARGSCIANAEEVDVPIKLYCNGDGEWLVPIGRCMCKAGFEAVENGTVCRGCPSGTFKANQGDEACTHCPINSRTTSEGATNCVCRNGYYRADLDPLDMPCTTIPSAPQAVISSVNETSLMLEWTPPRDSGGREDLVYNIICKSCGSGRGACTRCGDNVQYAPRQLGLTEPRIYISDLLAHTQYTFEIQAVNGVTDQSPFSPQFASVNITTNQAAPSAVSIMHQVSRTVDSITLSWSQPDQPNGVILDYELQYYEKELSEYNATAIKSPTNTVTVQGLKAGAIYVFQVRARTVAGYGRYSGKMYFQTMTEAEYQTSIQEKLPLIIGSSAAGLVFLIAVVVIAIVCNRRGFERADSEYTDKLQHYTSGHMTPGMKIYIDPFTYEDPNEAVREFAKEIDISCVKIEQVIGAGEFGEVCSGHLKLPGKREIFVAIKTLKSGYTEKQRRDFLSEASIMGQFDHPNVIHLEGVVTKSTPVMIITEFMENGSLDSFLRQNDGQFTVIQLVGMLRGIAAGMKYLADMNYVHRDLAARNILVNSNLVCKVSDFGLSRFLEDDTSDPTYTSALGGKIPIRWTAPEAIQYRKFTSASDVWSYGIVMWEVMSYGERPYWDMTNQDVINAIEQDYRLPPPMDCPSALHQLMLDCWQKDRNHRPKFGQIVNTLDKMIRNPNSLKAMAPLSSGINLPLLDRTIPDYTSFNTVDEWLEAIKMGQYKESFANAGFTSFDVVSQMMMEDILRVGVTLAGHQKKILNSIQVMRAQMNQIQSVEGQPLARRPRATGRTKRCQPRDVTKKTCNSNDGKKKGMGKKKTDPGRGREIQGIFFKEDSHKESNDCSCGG

Vascular endothelial growth factor receptor 2, sequence (P35968 whole entry): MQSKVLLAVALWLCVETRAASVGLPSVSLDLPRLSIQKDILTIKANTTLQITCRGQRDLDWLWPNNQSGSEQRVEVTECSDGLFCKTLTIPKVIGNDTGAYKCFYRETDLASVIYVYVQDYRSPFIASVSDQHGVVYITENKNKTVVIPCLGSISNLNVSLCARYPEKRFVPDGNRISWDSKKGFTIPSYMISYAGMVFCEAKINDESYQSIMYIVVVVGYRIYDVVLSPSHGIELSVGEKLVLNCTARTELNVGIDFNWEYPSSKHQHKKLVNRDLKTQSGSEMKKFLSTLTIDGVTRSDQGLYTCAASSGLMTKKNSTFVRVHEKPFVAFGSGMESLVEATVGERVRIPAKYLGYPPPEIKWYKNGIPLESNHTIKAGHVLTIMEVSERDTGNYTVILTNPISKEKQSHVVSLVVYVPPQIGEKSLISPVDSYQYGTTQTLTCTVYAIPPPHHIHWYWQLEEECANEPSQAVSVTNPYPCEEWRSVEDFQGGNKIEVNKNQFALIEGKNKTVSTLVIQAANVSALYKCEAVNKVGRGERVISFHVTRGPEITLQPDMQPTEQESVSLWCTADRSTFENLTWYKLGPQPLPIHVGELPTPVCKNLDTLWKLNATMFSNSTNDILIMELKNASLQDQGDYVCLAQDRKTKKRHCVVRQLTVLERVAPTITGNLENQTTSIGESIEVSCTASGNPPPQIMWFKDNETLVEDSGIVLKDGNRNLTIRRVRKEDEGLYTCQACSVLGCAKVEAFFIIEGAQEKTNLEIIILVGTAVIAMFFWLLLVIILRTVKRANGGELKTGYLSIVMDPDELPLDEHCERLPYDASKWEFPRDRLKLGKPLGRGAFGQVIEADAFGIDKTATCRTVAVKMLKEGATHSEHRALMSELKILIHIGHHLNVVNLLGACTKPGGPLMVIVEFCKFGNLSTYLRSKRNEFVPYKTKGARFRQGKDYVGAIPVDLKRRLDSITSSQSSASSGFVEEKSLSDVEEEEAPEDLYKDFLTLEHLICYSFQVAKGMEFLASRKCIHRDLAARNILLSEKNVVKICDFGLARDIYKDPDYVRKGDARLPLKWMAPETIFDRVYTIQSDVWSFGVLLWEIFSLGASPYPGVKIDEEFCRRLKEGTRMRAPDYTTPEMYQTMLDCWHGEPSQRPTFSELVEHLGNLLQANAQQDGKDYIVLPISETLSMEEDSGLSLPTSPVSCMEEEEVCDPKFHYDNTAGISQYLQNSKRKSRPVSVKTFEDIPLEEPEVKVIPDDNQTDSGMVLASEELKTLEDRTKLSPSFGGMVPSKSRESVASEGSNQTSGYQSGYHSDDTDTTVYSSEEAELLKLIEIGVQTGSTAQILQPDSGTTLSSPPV

inhibition [1] [%]	IC50 [2] [nM]	IC50 [3] [nM]	IC50 (Ephrin type-B receptor 2) [nM]	Compound
37.2				COc1ccc(-c2cncc(Oc3cccc(NC(=O)Nc4cc(C(C)(C)C)no4)c3)n2)cc1
47.2				CC(C)(C)c1cc(NC(=O)Nc2cccc(Oc3cncc(-c4ccc(F)cc4)n3)c2)on1
95.5	1600			COc1ccc(-c2cncc(Oc3cccc(NC(=O)Nc4cccc(C(F)(F)F)c4)c3)n2)cc1
98.6	47	> 2000	> 2000	COc1ccc(-c2cncc(Oc3cccc(NC(=O)Nc4cc(C(C)(C)C)on4)c3)n2)cc1
86.9				Cn1cc(-c2cncc(Oc3cccc(NC(=O)Nc4ccc(C(C)(C)C)cc4)c3)n2)cn1
98	380			COc1ccc(-c2cncc(Oc3cccc(NC(=O)Nc4ccc(C(C)C)cc4)c3)n2)cc1
33.8				COc1ccc(-c2cncc(Oc3cccc(NC(=O)Nc4ccc(C(C)(C)C)cc4)c3)n2)cc1
26.9				Cn1nc(C(C)(C)C)cc1NC(=O)Nc1cccc(Oc2cncc(-c3ccc(F)cc3)n2)c1
61.1				Cn1cc(-c2cncc(Oc3cccc(NC(=O)Nc4cc(C(C)(C)C)nn4C)c3)n2)cn1
100	22	> 2000	> 2000	CC(C)(C)c1cc(NC(=O)Nc2cccc(Oc3cncc(-c4ccc(F)cc4)n3)c2)no1
26.8				Cn1nc(C(C)(C)C)cc1NC(=O)Nc1cccc(Oc2cncc(-c3ccsc3)n2)c1
15.5				COc1ccc(-c2cncc(Oc3cccc(NC(=O)Nc4cc(C(C)(C)C)nn4C)c3)n2)cc1
96.5	92		> 2000	CC(C)(C)c1cc(NC(=O)Nc2cccc(Oc3cncc(-c4ccc(S(C)(=O)=O)cc4)n3)c2)no1
94	490			Cn1nc(C(C)(C)C)cc1NC(=O)Nc1cccc(Oc2cncc(-c3ccc(S(C)(=O)=O)cc3)n2)c1

More lines, now with the values behind:

Compound	inhibition [1] [%]	IC50 [2] [nM]	IC50 [3] [nM]	IC50 (Ephrin type-B receptor 2) [nM]
Cn1cc(-c2cncc(Oc3cccc(NC(=O)Nc4cc(C(C)(C)C)no4)c3)n2)cn1	48.8			
Cn1cc(-c2cncc(-c3ccc(NC(=O)Nc4cc(C(C)(C)C)nn4C)cc3)n2)cn1	99.7	12		
CC(C)c1ccc(NC(=O)Nc2cccc(Oc3cncc(-c4ccsc4)n3)c2)cc1	99.2	870		
Cn1cc(-c2cncc(-c3ccc(N)cc3)n2)cn1	46			
CC(C)c1ccc(NC(=O)Nc2cccc(Oc3cncc(-c4ccc(S(C)(=O)=O)cc4)n3)c2)cc1	96.9	420		
CC(C)(C)c1cc(NC(=O)Nc2cccc(Oc3cncc(-c4cncnc4)n3)c2)on1	79.4			
O=C(Nc1cccc(Oc2cncc(-c3ccc(F)cc3)n2)c1)Nc1cccc(C(F)(F)F)c1	27.1			
CC(C)(C)c1cc(NC(=O)Nc2cccc(Oc3cncc(Cl)n3)c2)no1		> 100000		
Nc1ccc(-c2cncc(-c3cncnc3)n2)cc1	77			
CC(C)(C)c1ccc(NC(=O)Nc2cccc(Oc3cncc(-c4ccc(S(C)(=O)=O)cc4)n3)c2)cc1	46.7			
Nc1ccc(-c2cncc(Cl)n2)cc1	47			
CC(C)(C)c1cccc(NC(=O)Nc2cccc(Oc3cncc(Cl)n3)c2)c1		> 100000		
CS(=O)(=O)c1ccc(-c2cncc(Oc3cccc(NC(=O)Nc4cccc(C(F)(F)F)c4)c3)n2)cc1	90.8	1700		
O=C(Nc1cccc(Oc2cncc(-c3cncnc3)n2)c1)Nc1cccc(C(F)(F)F)c1	69.3			
O=C(Nc1cccc(Oc2cncc(Cl)n2)c1)Nc1cccc(C(F)(F)F)c1		3500		
CC(C)c1ccc(NC(=O)Nc2cccc(Oc3cncc(-c4cnn(C)c4)n3)c2)cc1	56.3			
CC(C)(C)c1ccc(NC(=O)Nc2cccc(Oc3cncc(-c4ccc(F)cc4)n3)c2)cc1	32.2			
Nc1ccc(-c2cncc(-c3ccsc3)n2)cc1	17			
Cn1cc(-c2cncc(Oc3cccc(NC(=O)Nc4cc(C(C)(C)C)on4)c3)n2)cn1	101	24		
Cn1cc(-c2cncc(Oc3cccc(NC(=O)Nc4cccc(C(F)(F)F)c4)c3)n2)cn1	92	530		
CC(C)(C)c1cc(NC(=O)Nc2cccc(Oc3cncc(-c4ccsc4)n3)c2)no1	100	39	> 2000	> 2000
CC(C)(C)c1cc(NC(=O)Nc2cccc(Oc3cncc(-c4ccsc4)n3)c2)on1	69			
CC(C)(C)c1ccc(NC(=O)Nc2cccc(Oc3cncc(-c4ccsc4)n3)c2)cc1	27.7			
CC(C)c1ccc(NC(=O)Nc2cccc(Oc3cncc(-c4cncnc4)n3)c2)cc1	28.2			
CC(C)c1ccc(NC(=O)Nc2cccc(Oc3cncc(-c4ccc(F)cc4)n3)c2)cc1	56.9			
CC(C)(C)c1ccc(NC(=O)Nc2cccc(Oc3cncc(-c4cncnc4)n3)c2)cc1	49.6			
O=C(Nc1cccc(Oc2cncc(-c3ccsc3)n2)c1)Nc1cccc(C(F)(F)F)c1	96.2	1100		
